Reference: ChEMBL document CHEMBL1138253, “Cytotoxic and apoptotic activities of novel amino analogues of boswellic acids” (2007)

Assays:
Assay type in all cases: functional
[1] = Cytotoxicity against human 502713 cells at 10 uM after 48 hrs; conditions: Homo sapiens, 502713, 48 h
Outline: (§1)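 SRB growth assay. DMSO stock (1 × 10^-2 M) diluted in RPMI-1640 (2 mM glutamine, pH 7.4, 10% FCS, antibiotics). Trypsinized subconfluent cells with >97% viability (trypan blue) seeded at 10^5 cells/ml and grown 24 h, then exposed to compound 48 h at 37 °C, 5% CO2. Fixed with TCA at 4 °C for 1 h, stained with 0.4% SRB, solubilized in 0.01 M Tris pH 10.4, OD read at 540 nm. Run in triplicate; mean of three experiments.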

MCF7 = test: Cytotoxicity against human MCF7 cells at 10 uM after 48 hrs; conditions: MCF7, 48 h; outline: as §1
SW-620 = test: Cytotoxicity against human SW620 cells at 10 uM after 48 hrs; conditions: SW-620, 48 h; outline: as §1
HT-29 = test: Cytotoxicity against human HT29 cells at 10 uM after 48 hrs; conditions: HT-29, 48 h; outline: as §1
DU-145 = test: Cytotoxicity against human DU145 cells at 10 uM after 48 hrs; conditions: DU-145, 48 h; outline: as §1

Row | SMILES | inhibition at 10 µM [1] | inhibition at 10 µM (MCF7) | inhibition at 10 µM (SW-620) | inhibition at 10 µM (HT-29) | inhibition at 10 µM (DU-145)
1 | CC(=O)N[C@]1(C)[C@@H]2CC[C@]3(C)[C@H](C(=O)C=C4[C@@H]5[C@@H](C)[C@H](C)CC[C@]5(C)CC[C@]43C)[C@@]2(C)CC[C@H]1OC(C)=O | 20% | 62% | 0% | 0% | 9%
2 | C[C@H]1[C@H](C)CC[C@]2(C)CC[C@]3(C)C(=CC(=O)[C@@H]4[C@@]5(C)CC[C@@H](O)[C@](C)(C(=O)O)[C@@H]5CC[C@]43C)[C@H]12 [11-KETO BOSWELLIC ACID] | 0% | 0% | 7% | 7% | 0%
3 | CO[C@@]12[C@H](COC(N)=O)C3=C(C(=O)C(C)=C(N)C3=O)N1C[C@@H]1N[C@@H]12 [MITOMYCIN] | 84% | 78% | 67% | 63% | 56%
4 | CC(=O)O[C@H]1CC[C@@]2(C)[C@@H](CC[C@]3(C)[C@@H]2CC=C2[C@@H]4[C@@H](C)[C@H](C)CC[C@]4(C)CC[C@]23C)[C@@]1(C)N=C=O | 3% | 50% | 6% | 2% | 18%
5 | CCCC(=O)N[C@@]1(C)[C@@H](OC(=O)CCC)CC[C@@]2(C)[C@H]1CC[C@]1(C)[C@@H]2CC=C2[C@@H]3[C@@H](C)[C@H](C)CC[C@]3(C)CC[C@]21C | 14% | 0% | 21% | 0% | 0%
6 | CC(=O)N[C@]1(C)[C@@H]2CC[C@]3(C)[C@H](CC=C4[C@@H]5[C@@H](C)[C@H](C)CC[C@]5(C)CC[C@]43C)[C@@]2(C)CC[C@H]1OC(C)=O | 7% | 57% | 0% | 0% | 8%
7 | COC(=O)[C@@]1(C)[C@H](O)CC[C@@]2(C)[C@H]1CC[C@]1(C)[C@@H]2CC=C2[C@@H]3[C@@H](C)[C@H](C)CC[C@]3(C)CC[C@]21C | 23% | 1% | 0% | 0% | 13%
8 | COC(=O)[C@@]1(C)[C@H](O)CC[C@@]2(C)[C@H]1CC[C@]1(C)[C@@H]2C(=O)C=C2[C@@H]3[C@@H](C)[C@H](C)CC[C@]3(C)CC[C@]21C | 19% | 0% | 1% | 0% | 12%
9 | CCC(=O)N[C@]1(C)[C@@H]2CC[C@]3(C)[C@H](CC=C4[C@@H]5[C@@H](C)[C@H](C)CC[C@]5(C)CC[C@]43C)[C@@]2(C)CC[C@H]1OC(=O)CC | 9% | 35% | 0% | 0% | 8%
10 | CC(=O)O[C@H]1C(=O)[C@@]2(C)[C@H]([C@H](OC(=O)c3ccccc3)[C@]3(O)C[C@H](OC(=O)[C@H](O)[C@@H](NC(=O)c4ccccc4)c4ccccc4)C(C)=C1C3(C)C)[C@]1(OC(C)=O)CO[C@@H]1C[C@@H]2O [PACLITAXEL] | 26% | 46% | 41% | 76% | 53%
11 | CC(=O)O[C@H]1CC[C@@]2(C)[C@@H](CC[C@]3(C)[C@@H]2C(=O)C=C2[C@@H]4[C@@H](C)[C@H](C)CC[C@]4(C)CC[C@]23C)[C@@]1(C)C(=O)O | 23% | 21% | 0% | 19% | 0%
12 | CC(=O)N[C@@]1(C)[C@@H](OC(C)=O)CC[C@@]2(C)[C@H]1CC[C@]1(C)[C@@H]2CC=C2[C@@H]3[C@@H](C)[C@H](C)CC[C@]3(C)CC[C@]21C | 0% | 2% | 43% | 27% | 6%
13 | C[C@H]1[C@H](C)CC[C@]2(C)CC[C@]3(C)C(=CC[C@@H]4[C@@]5(C)CC[C@@H](O)[C@](C)(C(=O)O)[C@@H]5CC[C@]43C)[C@H]12 [BOSWELLIC ACID] | 24% | 18% | 2% | 15% | 0%
14 | CC(=O)O[C@@H]1CC[C@@]2(C)[C@@H](CC[C@]3(C)[C@@H]2C(=O)C=C2[C@@H]4[C@@H](C)[C@H](C)CC[C@]4(C)CC[C@]23C)[C@@]1(C)N=C=O | 2% | 10% | 0% | 0% | 0%
15 | C[C@H]1[C@H](C)CC[C@]2(C)CC[C@]3(C)C(=CC(=O)[C@@H]4[C@@]5(C)CC[C@H](O)[C@](C)(N)[C@@H]5CC[C@]43C)[C@H]12 | 0% | 17% | 7% | 0% | 0%
16 | CC(=O)O[C@@H]1CC[C@@]2(C)[C@@H](CC[C@]3(C)[C@@H]2CC=C2[C@@H]4[C@@H](C)[C@H](C)CC[C@]4(C)CC[C@]23C)[C@@]1(C)N=C=O | 0% | 30% | 0% | 22% | 0%
17 | COC(=O)[C@@]1(C)C(=O)CC[C@]2(C)[C@H]3C(=O)C=C4[C@@H]5[C@@H](C)[C@H](C)CC[C@]5(C)CC[C@@]4(C)[C@]3(C)CC[C@@H]12 | 20% | 3% | 2% | 5% | 13%
18 | COC(=O)[C@]1(C)[C@@H]2CC[C@]3(C)[C@H](CC=C4[C@@H]5[C@@H](C)[C@H](C)CC[C@]5(C)CC[C@]43C)[C@@]2(C)CC[C@@H]1O | 9% | 0% | 12% | 0% | 0%
19 | CCCC(=O)N[C@]1(C)[C@@H]2CC[C@]3(C)[C@H](C(=O)C=C4[C@@H]5[C@@H](C)[C@H](C)CC[C@]5(C)CC[C@]43C)[C@@]2(C)CC[C@H]1OC(=O)CCC | 12% | 0% | 0% | 0% | 0%
20 | CCCC(=O)N[C@]1(C)[C@@H]2CC[C@]3(C)[C@H](CC=C4[C@@H]5[C@@H](C)[C@H](C)CC[C@]5(C)CC[C@]43C)[C@@]2(C)CC[C@H]1OC(=O)CCC | 7% | 0% | 0% | 0% | 0%
21 | CCC(=O)N[C@]1(C)[C@@H]2CC[C@]3(C)[C@H](C(=O)C=C4[C@@H]5[C@@H](C)[C@H](C)CC[C@]5(C)CC[C@]43C)[C@@]2(C)CC[C@H]1OC(=O)CC | 24% | 4% | 0% | 0% | 0%
22 | COC(=O)[C@@]1(C)C(=O)CC[C@]2(C)[C@H]3CC=C4[C@@H]5[C@@H](C)[C@H](C)CC[C@]5(C)CC[C@@]4(C)[C@]3(C)CC[C@@H]12 | 27% | 0% | 3% | 12% | 12%
23 | C[C@H]1[C@H](C)CC[C@]2(C)CC[C@]3(C)C(=CC[C@@H]4[C@@]5(C)CC[C@H](O)[C@](C)(C(=O)O)[C@@H]5CC[C@]43C)[C@H]12 | 18% | 18% | 15% | 11% | 1%
24 | C[C@H]1[C@H](C)CC[C@]2(C)CC[C@]3(C)C(=CC(=O)[C@@H]4[C@@]5(C)CC[C@H](O)[C@](C)(C(=O)O)[C@@H]5CC[C@]43C)[C@H]12 | 27% | 16% | 1% | 0% | 3%
25 | CCC(=O)N[C@@]1(C)[C@@H](OC(=O)CC)CC[C@@]2(C)[C@H]1CC[C@]1(C)[C@@H]2CC=C2[C@@H]3[C@@H](C)[C@H](C)CC[C@]3(C)CC[C@]21C | 0% | 0% | 13% | 24% | 11%
26 | CC(=O)O[C@H]1CC[C@@]2(C)[C@@H](CC[C@]3(C)[C@@H]2C(=O)C=C2[C@@H]4[C@@H](C)[C@H](C)CC[C@]4(C)CC[C@]23C)[C@@]1(C)N=C=O | 0% | 9% | 20% | 5% | 0%
27 | C[C@H]1[C@H](C)CC[C@]2(C)CC[C@]3(C)C(=CC[C@@H]4[C@@]5(C)CC[C@H](O)[C@](C)(N)[C@@H]5CC[C@]43C)[C@H]12 | 23% | 0% | 63% | 51% | 16%
28 | CC(=O)O[C@H]1CC[C@@]2(C)[C@@H](CC[C@]3(C)[C@@H]2CC=C2[C@@H]4[C@@H](C)[C@H](C)CC[C@]4(C)CC[C@]23C)[C@@]1(C)C(=O)O | 12% | 15% | 20% | 17% | 0%
